# Screening data as filed in PubChem BioAssay.
# CCR6 antagonist: blocks CCL20-driven beta-arrestin recruitment at human CCR6; P51684; CHO-K1 CCR6 PathHunter beta-arrestin, luminescence, CCL20-stimulated; inhibition, % at 20 µM; 0.49% of 340,000 active; AID 493098;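 active = compounds whose inhibition of the agonist-driven luminescence signal at 20 µM reaches about 50%, limit read from the data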;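 also: cells stimulated with CCL20 at 14 nM final; plate controls were DMSO with CCL20 for no effect and DMSO without agonist for full effect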
# Target sequence (P51684 whole entry, looked up): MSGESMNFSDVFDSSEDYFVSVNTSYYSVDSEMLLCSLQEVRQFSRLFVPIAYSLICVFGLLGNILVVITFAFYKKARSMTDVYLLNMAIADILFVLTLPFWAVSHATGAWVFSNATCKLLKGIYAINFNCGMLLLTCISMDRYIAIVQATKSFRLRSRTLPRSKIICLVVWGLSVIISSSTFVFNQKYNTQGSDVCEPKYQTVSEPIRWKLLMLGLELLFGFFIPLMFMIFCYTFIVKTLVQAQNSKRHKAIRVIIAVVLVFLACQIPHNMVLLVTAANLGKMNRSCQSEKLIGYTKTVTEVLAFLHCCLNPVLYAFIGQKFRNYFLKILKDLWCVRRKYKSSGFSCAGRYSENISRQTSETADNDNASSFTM
# EBI2 antag: blocks human EBI2 receptor beta-arrestin signaling. EBI2 beta-arrestin recruitment, luminescence, 7a,25-OHC stimulated. inhibition, % at 5 µM. 0.81% of 360,000 active. AID 651636; in the data active = inhibition above about 38%;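 also: enzyme fragment complementation signal reports receptor beta-arrestin coupling in cells; 0% = agonist plus DMSO wells and 100% = wells without agonist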
# APJ antagonist: antagonists of human APJ apelin receptor | AID 2521 | inhibition, % at 20 µM | CHO-K1 APJ beta-arrestin complementation, luminescence | 0.32% of 330,000 active | P35414;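 active = inhibition above about 40% at 20 µM, limit read from the data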;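 also: cells challenged with 10 nM apelin-13 agonist together with compound; plate controls were apelin-13 plus DMSO wells for no effect and DMSO wells lacking apelin-13 for full effect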
# APJ ag: APJ receptor agonism. AID 2520. 0.11% of 330,000 active. activation, % at 20 µM. CHO-K1 APJ PathHunter beta-arrestin, luminescence; 0% DMSO wells, 100% apelin. P35414;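 active = activation more than six SD over the plate average, tested at 20 µM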;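 also: 0% = DMSO alone and 100% = apelin-13 at 10 nM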
#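 Assay system: engineered CHO-K1 APJ arrestin reporter cells; Amount: 1000 CHO-K1 reporter cells seeded per well; Dosing: one dose, 20 µM compound, 1% DMSO; Times: compound stimulation 90 min at 25 °C, detection 60 min; Measured by: luminescent beta-gal fragment complementation, chemiluminescent substrate; Read-out: APJ–arrestin association signal; Controls: DMSO vs Apelin-13 10 nM.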
# CXCR6 inh: blocks human CXCR6 beta-arrestin recruitment; AID 602244; 0.36% of 360,000 active; CHO-K1 PathHunter CXCR6 beta-arrestin, luminescence; inhibition, % at 20 µM; in the data active = inhibition above about 34%, passing the limit was not always enough;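 also: antagonist mode with CXCL16 agonist at 10 nM final; 0% = 10 nM CXCL16 with DMSO and 100% = unstimulated wells without agonist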
# Numbers without * were called inactive; . = not tested or not shown; ! = repeats disagree. In the library only some 1.5% were active in any assay of this set; here they are far more common.
SMILES,CCR6 antagonist,EBI2 antag,APJ antagonist,APJ ag,CXCR6 inh
COc1cc(/C=C2\SC(N3CCC(C)CC3)=NC2=O)ccc1O,12,40*,15,-4,0
Cc1oc(-c2ccc(-c3ccccc3)cc2)nc1CN(CCO)C(C)C,6,4,-19,0,13
COc1ccc(OC)c2c1C(=O)C(Cl)=C(Cl)C2=O,105*,21,27,-3,102*
CCOC(=O)C1=NNC(C(=O)O)C1c1ccccc1 (configuration not stated),1,1,.,.,-3
Cc1ccc(C2C3CN(C(C)C)CC=C3C(C#N)=C(N)C2(C#N)C#N)cc1 (configuration not stated),60*,22,36,-11,53*
COc1ccc(C2=CC(=O)C[C@H](c3ccc(OC)c(OC)c3)C2)cc1,12,33,15,-2,0
Nc1ccc(Nc2nc(-c3cc4ccccc4oc3=O)cs2)cc1,11,12,-42,-2,-6
CCn1c(SCC(=O)NNC(=O)c2ccc(C)cc2)nnc1-c1ccncc1,-10,-2,-30,-4,-5
CCCn1nnc(NC(=S)NC(=O)c2ccc(-c3ccc(Br)cc3)o2)n1,59*,8,14,-9,31
O=C(CN1CCN(S(=O)(=O)c2ccc(Br)cc2)CC1)Nc1ccc2c(c1)OCO2,8,9,-19,-4,62*
O=C1c2ccccc2-c2nnc(-c3ccc(F)cc3)cc21,45,48*,7,-7,20
C=CCc1cccc(/C=N/NC(=O)C(C)Nc2cccc(C)c2)c1O (configuration not stated),-8,40*,3,-4,2
CC(=O)c1ccc(NC(=O)c2ccc3nc(-c4ccco4)c(-c4ccco4)nc3c2)cc1,33,-7,-7,6,46*
CC(C)C(NC(=O)C1CCCCC1)C(=O)NCc1ccccn1 (configuration not stated),1,3,14,-4,2
Oc1ccc(N=Nc2ccc3c(c2)OCO3)c2ccccc12,.,.,58*,-12,.
COc1ccc(-n2nc3c(N4CCC(C(=O)NCc5ccccc5C)CC4)nnc(C)c3c2C)cc1,51*,19,13,-1,12
Cc1nc(NC(=O)CSc2nnnn2Cc2ccccc2)sc1C,86*,4,-4,-1,-11
CCN(CC)c1ccc(C(=C2C=CC(=[N+](CC)CC)C=C2)c2ccc(N(CC)CC)cc2)cc1,114*,20,.,.,108*
COc1cc(/C=C(\C#N)C(=O)NCc2ccccc2)ccc1OCc1ccc(C(=O)O)cc1,9,-8,13,1,6
CCOc1ccc(C/C(O)=C2\C(=O)CC(C)(C)CC2=NCC(=O)O)cc1OCC,10,-6,-4,-1,3
Cc1c(Cl)cccc1NC(=O)CN1CCC(C(O)(c2ccccc2)c2ccccc2)CC1,-26,38*,-15,-5,6
COc1cc(Br)c(/C=C/c2ccc3cccc(O)c3n2)cc1OC,48,9,3,-4,24
Cn1cnc2c(cnn2C)c1=N,8,3,.,.,4
O=S(=O)(NC1CCCC1)c1cc(F)ccc1F,10,1,2,8,3
Cc1ccsc1C1Nc2ccc3ncccc3c2C2=C1C(=O)CCC2 (configuration not stated),1,70*,-33,0,9
SMILES,CCR6 antagonist,EBI2 antag,APJ antagonist,APJ ag,CXCR6 inh
Cc1ccc2nc(-c3cccc(SC4CCCCC4)c3)c(NC3CCCCC3)n2c1,34,31,4,-1,17
CC1=NOC(=O)/C1=C\c1ccc(-c2ccc(Cl)cc2Cl)o1,32,-26,-28,35*,29
Cc1cccc(OCCN2C(=O)C(=O)c3cccc(C)c32)c1,0,-6,-3,0,-5
O=C(O)Cn1nc(-c2ccccc2)ccc1=O,9,6,-4,0,-2
CC(=O)n1cc(Nc2ccc([N+](=O)[O-])cc2)c2ccccc21,36,11,42*,-6,15
CC(C)N1CCC1(C)C(=O)Nc1ccc2cn[nH]c2c1 (configuration not stated),.,1,.,.,-6
CCCOCc1ccc(O)c2ncccc12,7,46*,-16,-2,13
Cc1cccc(Nc2nc(-c3sc(C)nc3C)cs2)c1,-10,57*,-3,-1,6
O=C(NCCCN1CCOCC1)/C(=C/c1cccnc1)NC(=O)c1ccccc1,7,-3,-4,-1,-9
Cc1ccc(/C=C2\SC(N3CCCC3)=NC2=O)cc1,.,.,4,-1,.
CCC(C)Sc1ccc(-c2nc3ccc(C)cn3c2NCc2ccccc2)cc1OC (configuration not stated),46,69*,-68,14,31
Cc1ccc(NC(=O)C2CCCN(C(=O)Nc3ccc(F)cc3)C2)cc1 (configuration not stated),25,0,12,0,-10
O=C(COc1cccc(Br)c1)NN=C1c2ccccc2-c2ccccc21,8,-2,2,-1,-6
CCOC(=O)C1=C(O)/C(=C/c2ccc(-c3ccccc3C(=O)O)o2)SC1=Nc1ccc(C)cc1,24,40,.,.,7
O=[N+]([O-])c1cc(Cc2ccccc2)cc(C=Nc2ccc(N3CCOCC3)cc2)c1O,55*,4,.,.,43*
Cc1cc(C)cc(N2C(=O)C=CC2=O)c1,.,6,.,.,95*
CCc1ccc(C(=O)COC(=O)CNC(=O)c2ccc(Br)o2)cc1,12,-5,8,-3,-6
CCCCCCCCCC[N+](C)(C)CC/C=C1/c2ccccc2Sc2ccc(Cl)cc21,-4,-1,12,1,49*
COCCN(Cc1ccccc1)C(=O)c1c(C)nn(-c2ccccc2)c1C,2,1,8,5,0
O=C(Cn1nc(C(F)F)cc1C(F)F)NNC(=S)Nc1ccc([N+](=O)[O-])cc1,48,9,49*,-8,24
Cc1ccc(S(=O)(=O)NC2=C(N3CCN(Cc4ccccc4)CC3)C(=O)c3ccccc3C2=O)cc1,54*,2,-33,2,5
Cc1cc2c(C)nc(N/N=C/c3ccc([N+](=O)[O-])cc3)nc2o1,108*,1,.,.,4
CCN1/C(=C2\C(=O)N(c3ccccc3)N=C2C)C=Cc2cc(C)ccc21,11,-8,7,-5,0
CCOc1cc(/C=C2\SC(=S)N(NC(=O)c3cccnc3)C2=O)ccc1O,43,12,44*,-9,37
COc1ccc(/C=C2\SC(=N)N(c3nccs3)C2=O)cc1OC,59*,10,20,-4,39
CC(NC(=O)/C(C#N)=C/c1ccc([N+](=O)[O-])o1)c1ccccc1 (configuration not stated),.,36,30,5,50*
Cc1ccccc1C1=C/C(=C(\SS/C(C(=O)c2ccc(OCC(=O)O)c(Cl)c2Cl)=C2\C=C(c3ccccc3C)SS2)C(=O)c2ccc(OCC(=O)O)c(Cl)c2Cl)SS1,62*,13,.,.,29
CC(C)(C)c1nnc(N/N=C/c2ccccc2O)n(N)c1=O,14,81*,-13,0,-23
Cc1cc2nc(-c3ccco3)c(Cc3ccccc3C(F)(F)F)n2c(C)c1Br,.,9,.,.,7
